Measurements reported in ChEMBL document CHEMBL1806497, “Design, synthesis and evaluation of N-benzoylindazole derivatives and analogues as inhibitors of human neutrophil elastase” (Bioorg Med Chem, 2011).
Active and inactive are the calls of the source. The rule behind the calls is not given here.

What was measured:
[1] = target: T1, Neutrophil elastase (Homo sapiens) (UniProt P08246); assay: Inhibition of human neutrophil elastase using N-methylsuccinyl-Ala-Ala-Pro-Val-7-amino-4-methyl-coumarin as substrate at < 55 uM measured every 30 secs for 10 mins by fluorescence microplate reader
T1 sequence (whole entry): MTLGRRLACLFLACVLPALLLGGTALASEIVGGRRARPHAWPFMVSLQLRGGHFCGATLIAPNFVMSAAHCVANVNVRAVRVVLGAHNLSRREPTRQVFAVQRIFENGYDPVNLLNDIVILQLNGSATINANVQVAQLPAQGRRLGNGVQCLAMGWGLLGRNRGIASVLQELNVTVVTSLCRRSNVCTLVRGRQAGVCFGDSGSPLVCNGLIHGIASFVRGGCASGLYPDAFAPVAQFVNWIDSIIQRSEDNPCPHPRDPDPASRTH
Procedure, shortened: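 20 mU/mL HNE in 200 mM Tris–HCl pH 7.5, 0.01% BSA, 0.05% Tween-20, 1% DMSO final, added to compound dilutions. Reaction started with 25 µM substrate, read every 30 s for 10 min at 25 °C (ex 355/em 460 nm). IC50 from % inhibition vs log concentration, at least six points; mean of ≥3 independent experiments.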

[2] = target: T2, Neutrophil elastase (Homo sapiens, UniProt P08246); assay: Inhibition of human neutrophil elastase using N-methylsuccinyl-Ala-Ala-Pro-Val-7-amino-4-methyl-coumarin as substrate measured every 30 secs for 10 mins by fluorescence microplate reader
T2 sequence (P08246 whole entry): T1 sequence (whole entry)

[3] = target: Urokinase-type plasminogen activator (Homo sapiens, UniProt P00749); assay: Inhibition of human urine urokinase using benzyloxycarbonyl-Gly-Gly-Arg-7-amino-4-methylcoumarin as substrate by spectrophotometric analysis
Procedure, shortened: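 30 U/mL urokinase in 0.1 M Tris–HCl pH 8.0 with 30 µM substrate, 25 °C. Fluorescence read at ex 355/em 460 nm. IC50 from % inhibition vs log concentration, at least six points; mean of ≥3 experiments.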

[4] = Inhibition of human pancreatic chymotrypsin using Suc-Ala-Ala-Pro-Phe-7-amino-4-methylcoumarin as substrate by spectrophotometric analysis
Procedure, shortened: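 30 nM chymotrypsin in 0.05 M Tris–HCl pH 8.0 with 100 µM substrate, 25 °C. Fluorescence read at ex 355/em 460 nm. IC50 from % inhibition vs log concentration, at least six points; mean of ≥3 experiments.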

[5] = target: T1, Neutrophil elastase (Homo sapiens); assay: Inhibition of human neutrophil elastase assessed as cleavage of substrate N-methylsuccinyl-Ala-Ala-Pro-Val-7-amino-4-methyl-coumarin at 600 nM after 5 hrs by fluorescence microplate reader
Procedure, shortened: (§1)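 HNE incubated with compound at 600 nM; substrate cleavage followed fluorimetrically for the first 180 min and out to 10 h, with a vehicle control. More fluorogenic substrate added after the 10 h incubation to test residual enzyme activity.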

[6] = target: T1, Neutrophil elastase (Homo sapiens); assay: Inhibition of human neutrophil elastase assessed as cleavage of substrate N-methylsuccinyl-Ala-Ala-Pro-Val-7-amino-4-methyl-coumarin at 600 nM measured upto 120 mins by fluorescence microplate reader
[7] = target: Prothrombin (Homo sapiens, UniProt P00734); assay: Inhibition of human plasma thrombin benzoyl-Phe-Val-Arg-7-amino-4-methylcoumarin as substrate by spectrophotometric analysis
Procedure, shortened: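 Fluorescence read at ex 355/em 460 nm. IC50 from % inhibition vs log concentration, at least six points; mean of ≥3 experiments.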

[8] = target: T1, Neutrophil elastase (Homo sapiens); assay: Inhibition of human neutrophil elastase assessed as cleavage of substrate N-methylsuccinyl-Ala-Ala-Pro-Val-7-amino-4-methyl-coumarin at 600 nM after 10 hrs by fluorescence microplate reader; procedure, shortened: as §1
[9] = target: T1, Neutrophil elastase (Homo sapiens); assay: Competitive inhibition of human neutrophil elastase assessed as hydrolysis of fluorogenic substrate N-methylsuccinyl-Ala-Ala-Pro-Val-7-amino-4-methyl-coumarin by Lineweaver-Burk plot analysis
Procedure, shortened: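 HNE kinetics with inhibitor at 0 and 40 nM over varied substrate concentrations; double-reciprocal Lineweaver–Burk plot, representative of three independent experiments.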

[10] = Stability of the compound in aqueous buffer pH 7.3 assessed as hydrolysis of the compound after 10 hrs by spectrophotometric analysis; assay type: physicochemical; conditions: pH 7.3, 10 h
Procedure, shortened: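 Compound at 20 µM in 0.05 M phosphate buffer pH 7.3, 25 °C. Absorbance spectra (230–330 nm) scanned repeatedly over time to follow spontaneous hydrolysis; scans representative of two independent experiments.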

[11] = target: T1, Neutrophil elastase (Homo sapiens); assay: Inhibition of human neutrophil elastase assessed as cleavage of substrate N-methylsuccinyl-Ala-Ala-Pro-Val-7-amino-4-methyl-coumarin at 600 nM measured upto 90 mins by fluorescence microplate reader; procedure, shortened: as §1

In the case of `CCOC(=O)c1nn(C(=O)Nc2cccc(OC)c2)c2ccccc12`, the inhibition [1] is reported as “inactive”.
With `CCOC(=O)c1nn(C(=O)c2cccc([N+](=O)[O-])c2)c2ccccc12` the inhibition [1] was “inactive”.
With `Cc1ccc(S(=O)(=O)n2nc(C(=O)Nc3ccccc3)c3ccccc32)cc1` the inhibition [1] was “inactive”.
In the case of `CCOC(=O)c1nn(C(=O)c2cccc(C(F)(F)F)c2)c2ccccc12`, the inhibition [1] is reported as “inactive”.
With `CC(C)OC(=O)c1nn(C(=O)c2ccccc2)c2ccccc12` the IC50 [2] was 240 nM, the IC50 [3] was 6300 nM and the IC50 [4] was 47 nM. The inhibition [5] was 50%, the inhibition [6] was “Active” and the IC50 [7] was 7800 nM. For the same compound, the inhibition [8] was “inactive”.
With `O=C(Nc1ccccc1)c1nn(C(=O)c2ccccc2Cl)c2ccccc12` the inhibition [1] was “inactive”.
For `O=C(Nc1ccccc1)c1nn(C(=O)c2ccncc2)c2ccccc12`, the inhibition [1] was “inactive”.
For `CCOC(=O)c1nn(C(=O)c2ccccc2Cl)c2ccccc12`, the inhibition [1] was “inactive”.
For `O=C(Nc1ccccc1)c1nn(Cc2ccc(Cl)cc2)c2ccccc12`, the inhibition [1] was “inactive”.
In the case of `O=C(Nc1ccccc1)c1nn(S(=O)(=O)c2ccc(Cl)cc2)c2ccccc12`, the inhibition [1] is reported as “inactive”.
For `CCOC(=O)c1nn(CC(=O)c2ccccc2)c2ccccc12`, the inhibition [1] was “inactive”.
Work on `COC(=O)c1nn(C(=O)c2ccsc2)c2ccccc12` yielded an IC50 [2] of 310 nM, an IC50 [3] of 12000 nM and an IC50 [4] of 260 nM. For the same compound, the inhibition [5] was 50%, the inhibition [6] was “Active” and the inhibition [8] was “inactive”.
In the case of `CCOC(=O)c1nn(C(=O)c2cc(OC)c(OC)c(OC)c2)c2ccccc12`, the inhibition [1] is reported as “inactive”.
In the case of `O=C(Nc1ccccc1)c1nn(-c2ccc(Cl)cc2)c2ccccc12`, the inhibition [1] is reported as “inactive”.
For `CCOC(=O)c1nn(C(=O)c2ccc([N+](=O)[O-])cc2)c2ccccc12`, the inhibition [1] was “inactive”.
With `O=C(OCC(F)(F)F)c1nn(C(=O)c2ccccc2)c2ccccc12` the IC50 [2] was 260 nM, the IC50 [3] was 10000 nM and the IC50 [4] was 2.9 nM. The inhibition [5] was 50%, the inhibition [6] was “Active” and the IC50 [7] was 6700 nM. The inhibition [8] was “inactive”.
For `CCOC(=O)c1nn(C(=O)c2cccc3ccccc23)c2ccccc12`, the inhibition [1] was “inactive”.
In the case of `O=C(Nc1ccccc1)c1nn(C(=O)c2ccc([N+](=O)[O-])cc2)c2ccccc12`, the inhibition [1] is reported as “inactive”.
With `CCOC(=O)c1nn(C(=O)Nc2ccc(Cl)cc2)c2ccccc12` the inhibition [1] was “inactive”.
In the case of `O=C(O)c1nn(C(=O)c2ccccc2)c2ccccc12`, the inhibition [1] is reported as “inactive”.
`COC(=O)c1nn(C(=O)c2ccccc2)c2ccccc12` gave an IC50 [2] of 89 nM, an IC50 [3] of 1200 nM and an IC50 [4] of 81 nM. The inhibition [5] was 50%, the inhibition [6] was “Active” and the inhibition [9] was “Active”. The Stability [10] was “Unstable”, the IC50 [7] was 14000 nM and the inhibition [8] was “inactive”.
For `COC(=O)c1nn(C(=O)c2cccc(N)c2)c2ccccc12`, the inhibition [1] was “inactive”.
With `COc1cccc(C(=O)n2nc(C)c3ccccc32)c1` the inhibition [1] was “inactive”.
For `CCOC(=O)c1nn(C(=O)C2CCCCC2)c2ccccc12`, the inhibition [1] was “inactive”.
In the case of `COC(=O)c1nn(C(=O)c2cccc(C)c2)c2ccccc12`, the IC50 [2] is reported as 130 nM, the IC50 [3] is reported as 870 nM and the IC50 [4] is reported as 30 nM. The inhibition [6] was “Active”, the inhibition [9] was “Active” and the IC50 [7] was 5100 nM. The inhibition [8] was “inactive”.
For `CCOC(=O)c1nn(C(=O)c2ccncc2)c2ccccc12`, the inhibition [1] was “inactive”.
In the case of `CCCC(=O)n1nc(C(=O)OCC)c2ccccc21`, the IC50 [2] is reported as 180 nM, the IC50 [3] is reported as 14000 nM and the IC50 [4] is reported as 430 nM. The inhibition [5] was “inactive”, the inhibition [11] was “Active” and the IC50 [7] was 5200 nM. For the same compound, the inhibition [8] was “inactive”.
